# Measured values: PMC10688270 (Neurochemical research, 2019)
# “Also recorded” adds a separate entry of the source. Read-outs that look alike come from different tables or passages of the source.
# Tests used:
# SXc− [1] = target: T1, SXc− (Homo sapiens, UniProt Q9UPY5); experiment: Inhibition of SXc−-mediated uptake of 3H-L-Glu into SNB19 cells; format: cell-based; settings: for fold less effective than SAS: comparison of inhibition of SXc− with SAS
# T1 sequence (Q9UPY5 1-501): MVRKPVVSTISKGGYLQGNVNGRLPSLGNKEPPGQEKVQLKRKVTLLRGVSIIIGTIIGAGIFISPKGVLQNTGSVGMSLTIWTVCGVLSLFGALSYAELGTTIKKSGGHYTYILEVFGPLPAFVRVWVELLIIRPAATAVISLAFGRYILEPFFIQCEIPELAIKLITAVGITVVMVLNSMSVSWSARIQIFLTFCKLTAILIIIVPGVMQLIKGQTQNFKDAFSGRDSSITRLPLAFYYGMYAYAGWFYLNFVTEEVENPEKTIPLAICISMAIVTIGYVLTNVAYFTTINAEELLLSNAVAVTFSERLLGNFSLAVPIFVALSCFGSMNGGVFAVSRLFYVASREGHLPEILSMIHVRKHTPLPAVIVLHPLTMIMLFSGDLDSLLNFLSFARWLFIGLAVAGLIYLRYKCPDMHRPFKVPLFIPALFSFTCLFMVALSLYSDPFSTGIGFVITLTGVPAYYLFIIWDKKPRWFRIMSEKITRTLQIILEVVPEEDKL
# T1 sequence (P08195 1-529 partner): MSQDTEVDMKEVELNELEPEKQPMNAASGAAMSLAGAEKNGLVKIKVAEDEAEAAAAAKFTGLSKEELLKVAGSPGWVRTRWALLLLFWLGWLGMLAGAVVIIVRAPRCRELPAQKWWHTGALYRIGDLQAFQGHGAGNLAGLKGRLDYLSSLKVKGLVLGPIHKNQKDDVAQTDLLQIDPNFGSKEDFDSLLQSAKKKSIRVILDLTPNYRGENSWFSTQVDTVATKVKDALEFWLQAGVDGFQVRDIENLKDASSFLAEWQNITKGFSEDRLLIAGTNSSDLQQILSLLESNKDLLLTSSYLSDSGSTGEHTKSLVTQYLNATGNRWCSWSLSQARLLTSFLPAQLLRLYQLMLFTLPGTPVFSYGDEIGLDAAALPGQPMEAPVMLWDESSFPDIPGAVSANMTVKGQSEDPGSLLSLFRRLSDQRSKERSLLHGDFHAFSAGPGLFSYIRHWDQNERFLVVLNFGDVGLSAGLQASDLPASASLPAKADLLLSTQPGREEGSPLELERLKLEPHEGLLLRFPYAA
# In short: (§1)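 Human SNB19 glioma cells were grown in DMEM/F-12 (pH 7.4) with 10% fetal calf serum at 37°C and 5% CO2. They were seeded at 3×10^4 cells/well and used after 3 days at 80–90% confluence. Cells were pre-incubated 5 min at 30°C in Na+-free (choline-Cl) HEPES-buffered Hank's salt solution, pH 7.4. Test compound was added simultaneously with 3H-L-Glu for 5 min at 30°C. Uptake was read by scintillation counting, normalised to BCA protein, and corrected by subtracting 4°C accumulation. Duplicate wells per experiment; n ≥ 3 experiments.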
# SXc− [2] = target: T1, SXc−; experiment: Kinetic analysis; format: cell-based; settings: for Inhibitory Mechanism: V vs [S] and Lineweaver-Burk plots, SNB19 cells
# In short: as §1
# SXc− [3] = settings: previous work; cited from earlier work
# [4] = read-out: IC50 for the inhibition of SXc−-mediated uptake of 3H-L-Glu into SNB19 cells, Mean ± SEM (n ≥ 3), single concentration of L-Glu (100 μM), Na+-free buffer, 5 min, 30°C
compound,measurement,setting,value
O=C(O)c1cc(N=Nc2cccc([N+](=O)[O-])c2)ccc1[O-].[Na+] [Alizarin Yellow GG],fold less effective than SAS,SXc− [1],about 5 fold
same,IC50,SXc− [1]; [4],30 ± 7 µM
O=S(=O)(O)c1cc(O)c2c(O)c(/N=N/c3cccc4ccccc34)c(S(=O)(=O)O)cc2c1 [Pontacyl Violet 6R],IC50,SXc− [1],> 250 µM
COc1ccccc1N=Nc1c(S(=O)(=O)O)cc2cc(S(=O)(=O)O)cc(NC(C)=O)c2c1O [Pontacyl Carmine 2B],IC50,SXc− [1]; [4],> 250 µM
O=[N+]([O-])c1ccc(N=Nc2c(S(=O)(=O)O)cc3cc(S(=O)(=O)O)cc(O)c3c2O)cc1 [Chromotrope 2B],IC50,SXc− [1]; [4],130 ± 23 µM
O=S(=O)(O)c1cc(O)c2c(O)c(N=Nc3ccccc3)c(S(=O)(=O)O)cc2c1 [Chromotrope 2R],IC50,SXc− [1]; [4],21 ± 5 µM
O=C(O)c1cc(N=Nc2ccc([N+](=O)[O-])cc2)ccc1O [Mordant Orange 1],IC50,SXc− [1]; [4],38 ± 3 µM
Nc1c(N=Nc2ccc([N+](=O)[O-])cc2)c(S(=O)(=O)[O-])cc2cc(S(=O)(=O)[O-])c(N=Nc3ccccc3)c(O)c12.[Na+].[Na+] [Acid Black 1],Inhibitory Mechanism,SXc− [2],Competitive
same,Inhibitory Mechanism,SXc− [2]; listed as Acid Black,competitive mechanism; also recorded: competitive inhibition
Nc1cc(S(=O)(=O)O)cc2cc(S(=O)(=O)O)c(N=Nc3cc([N+](=O)[O-])cc(Cl)c3O)c(O)c12 [Gallion],IC50,SXc− [1]; [4],155 ± 11 µM
Chrome Yellow,fold less effective than SAS,SXc− [1],about 5 fold
same,IC50,SXc− [1]; [4],27 ± 4 µM
CC(=O)Nc1cc(S(=O)(=O)O)cc2cc(S(=O)(=O)O)c(N=Nc3ccccc3)c(O)c12 [Acid Red 1],IC50,SXc− [1]; [4],191 ± 8 µM
Nc1ccc(N=Nc2ccc(-c3ccc(N=Nc4ccc(N)c5ccc(S(=O)(=O)O)cc45)cc3)cc2)c2cc(S(=O)(=O)O)ccc12 [AANS #6],Inhibitory Mechanism,SXc− [2],Noncompetitive (Mixed)
same,Inhibitory Mechanism,SXc− [2]; listed as #6,mixed inhibition
"O=S(=O)(O)c1cc2cc(S(=O)(=O)O)c(O)cc2cc1O [3,6-dihydroxy-2,7-naphthylene-disulfonate]",IC50,SXc− [1]; [4],> 500 µM
"Nc1cc(S(=O)(=O)O)cc2cc(S(=O)(=O)O)cc(O)c12 [4-Amino-5-OH-2,7-naphthylene-disulfonate]",inhibitory activity at SXc− (in words),SXc− [1]; 3H-L-Glu uptake into SNB19 cells,inactive
same,IC50,SXc− [1]; [4],> 500 µM
Nc1c(/N=N/c2ccc(-c3ccc(/N=N/c4cc(S(=O)(=O)O)c5ccccc5c4N)cc3)cc2)cc(S(=O)(=O)O)c2ccccc12 [Congo Red],block of glutamate uptake by SXc− (in words),SXc− [3],relatively poor blocker
O=C(O)c1cc(/N=N/c2ccc(S(=O)(=O)Nc3ccccn3)cc2)ccc1O [Sulfasalazine],Ki,SXc− [2],10.4 ± 1.3 µM
same,Inhibitory Mechanism,SXc− [2],Competitive
same,Inhibitory Mechanism,SXc− [2]; listed as SAS,competitive inhibition
